High-throughput results (PubChem BioAssay)
Compounds with a hit are over-represented: about 4.6% of the library has one in this group of screens.
CHO parental Ca = counter-screen: ATP calcium response change in parental CHO cells. inhibition, % at 5.6 µM. hit rate 0.63% among 330,000. AID 463079. parental CHO-K1, ATP-induced calcium, Fluo-8 fluorescence;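 active = inhibition above that plate's mean sample inhibition plus 3 SD, cut at about 26% in these data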;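 note: 0% = ATP-challenged DMSO wells and 100% = DMSO wells without ATP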
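Material: Parental CHO cells | Reagent: ATP | Compound dosing: Single nominal dose of 5.6 µM per compound | Detection: Intracellular calcium via Fluo-8 no-wash fluorescent dye | Read-out: % inhibition of ATP-induced calcium mobilization | Benchmarks: Low control ATP plus DMSO, high control DMSO only | Replicates: Singlicate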
TAAR1 antagonist = human TAAR1 antagonism; CHO RD-HGA16 TAAR1, Fluo-8 calcium fluorescence, antagonist; hit rate 1.5% among 360,000; Q96RJ0; AID 624466; inhibition, % at 3 µM;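 active = inhibition above a per-plate cutoff, the mean inhibition of test compounds on that plate plus 3 SD, cut at about 49% in these data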;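 note: 0% = DMSO plus EC80 beta-PEA response and 100% = DMSO alone without agonist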
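Material: RD-HGA16 CHO cells with stable hTAAR1 and Gα16; Dosing: single nominal final test compound concentration of 3 µM; Schedule: seeding 17-24 h prior, 75-min 37 °C, 30-min RT dye loading; Detection: kinetic Fluo-8 calcium fluorescence measurement; Measure: % inhibition from peak post-agonist over basal fluorescence ratio; Benchmarks: vehicle and agonist controls.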
TAAR1 ag = agonists of human TAAR1; CHO RD-HGA16 TAAR1, Fluo-8 calcium fluorescence; vehicle wells 0%, saturating PEA agonist 100%; AID 624467; hit rate 0.99% among 360,000; activation, % at 3 µM; Q96RJ0;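 active = activation above the mean activation of all test compounds in the run plus 3 SD, cut at about 38% in these data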
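Repeats: no replicates (n 1) | Material: CHO-derived RD-HGA16 cells with stable Gα16 and human TAAR1 | Technique: Kinetic Fluo-8 calcium fluorescence | Schedule: 17-24 h seeding, 75 min 37 °C dye, 30 min RT | Evaluation: % activation from peak over basal fluorescence ratio, DMSO-to-PEA scaled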
OX1R antag-1 = antagonists of human orexin 1 receptor | CHO/OX1R cells, Fluo-8 calcium fluorescence, orexin A | hit rate 0.43% among 330,000 | O43613 | inhibition, % at 5 µM;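 active = inhibition above its plate's threshold, mean inhibition of all tested compounds on the plate plus 3 SD, cut at about 37% in these data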;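 note: 0% = orexin A challenge wells and 100% = SB-334867-A antagonist wells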
Target sequence (O43613 whole entry, looked up): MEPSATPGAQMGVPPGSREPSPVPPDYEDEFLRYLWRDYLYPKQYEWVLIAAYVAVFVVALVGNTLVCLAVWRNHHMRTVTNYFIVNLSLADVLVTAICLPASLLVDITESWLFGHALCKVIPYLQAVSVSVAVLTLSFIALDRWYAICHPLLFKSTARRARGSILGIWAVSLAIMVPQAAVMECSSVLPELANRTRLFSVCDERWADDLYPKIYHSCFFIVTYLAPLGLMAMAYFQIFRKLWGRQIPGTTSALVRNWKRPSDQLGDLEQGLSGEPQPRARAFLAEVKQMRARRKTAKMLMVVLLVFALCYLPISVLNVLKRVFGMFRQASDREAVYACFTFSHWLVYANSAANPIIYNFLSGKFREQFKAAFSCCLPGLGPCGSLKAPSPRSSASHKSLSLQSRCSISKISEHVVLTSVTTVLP
GPR7 antagonist = antagonists of human GPR7 (neuropeptides B/W receptor 1); GPR7-expressing cells, fluorescence antagonist assay; inhibition, % at 4.4 µM; hit rate 1.1% among 290,000; in the data active = inhibition above about 16%, passing the limit was not always enough;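 note: cells stimulated with the agonist NPW; 0% = agonist with vehicle and 100% = vehicle without agonist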
Target sequence (P48145 whole entry, looked up): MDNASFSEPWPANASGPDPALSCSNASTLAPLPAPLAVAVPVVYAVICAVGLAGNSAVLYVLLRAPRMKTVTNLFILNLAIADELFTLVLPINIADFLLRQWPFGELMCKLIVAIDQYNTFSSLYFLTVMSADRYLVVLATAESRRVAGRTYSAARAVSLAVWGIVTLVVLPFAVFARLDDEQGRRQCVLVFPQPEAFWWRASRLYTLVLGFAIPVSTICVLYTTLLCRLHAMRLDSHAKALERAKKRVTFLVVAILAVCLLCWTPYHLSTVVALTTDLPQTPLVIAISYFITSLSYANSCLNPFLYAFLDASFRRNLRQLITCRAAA
OX1R antag-2 = antagonists of human orexin 1 receptor (OX1R) | inhibition, % at 6.6 µM | O43613 | AID 485270 | hit rate 1.8% among 330,000 | OX1R-expressing cells, FRET antagonist read-out; in the data active = inhibition mostly above about 38%, no sharp cut-off; inactive = mostly below about 40%;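 note: 0% = agonist challenge alone and 100% = reference antagonist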
OX1R Fluo8 conf = confirmation of human orexin 1 receptor antagonists. shares compounds with OX1R antag-1. CHO/OX1R cells, orexin A calcium Fluo-8 fluorescence. inhibition, % at 5 µM. hit rate 38% among 1,100; in the data active = inhibition above about 29%;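 note: 0% = agonist challenge alone and 100% = reference antagonist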
CHO Ca counter = counter-screen: parental CHO calcium response change, triplicate. parental CHO-K1, ATP-induced calcium, Fluo-8 fluorescence. inhibition, % at 5.6 µM. hit rate 9.3% among 1,100. shares compounds with OX1R antag-1;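 active = inhibition above a per-plate limit, the mean inhibition of that plate's test compounds plus 3 SD, cut at about 25% in these data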;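 note: 0% = ATP challenge with DMSO and 100% = DMSO without ATP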
The depositor's hits bear a star; x = not tested or not shown.

SMILES | CHO parental Ca | TAAR1 antagonist | TAAR1 ag | OX1R antag-1 | GPR7 antagonist | OX1R antag-2 | OX1R Fluo8 conf | CHO Ca counter
Cc1cc(C(=O)N2CCCC(CO)(Cc3ccc(F)cc3F)C2)nn1C (configuration not stated) | x | 6 | 3 | x | x | x | x | x
COc1cc(C(C)=O)ccc1OCC(O)CN1CCN(S(=O)(=O)c2ccccc2)CC1 (configuration not stated) | -5 | 3 | 15 | -17 | 13 | 35 | x | x
CCOC(=O)N1CCN(C(=O)c2ccc3c(c2)NC(=O)C(N2CCOCC2)S3)CC1 (configuration not stated) | 6 | -5 | 7 | 28 | -8 | 9 | 4 | -1
CCOC(=O)C1CCN(CCC(=O)Nc2cc(C)ccc2C)CC1 | -15 | -7 | 3 | -16 | -7 | 12 | x | x
COC(=O)N/N=C(\C)c1cccs1 | -3 | -17 | -1 | -10 | -11 | -1 | x | x
CCN(CC)Cc1c(C(=O)N/N=C/c2c(Cl)cccc2Cl)nnn1-c1nonc1N | -5 | -40 | -2 | -14 | -10 | 15 | x | x
COc1ccc(-c2nc(NC3=NCCCCC3)sc2C)cc1 | -19 | -4 | 6 | 55* | -7 | 14 | 20 | -3
C(=C\c1ccccc1)/CN1CCN(c2ncnc3c2oc2ccccc23)CC1 | 16 | 19 | 7 | 48* | -10 | 29 | 21 | 57*
O=C(c1ccc(S(=O)(=O)Nc2ccc(F)cc2)cc1)N1CCN(c2ccccn2)CC1 | 16 | 29 | 34 | 34 | 5 | 52 | 49* | 14
O=C1CN(C(=O)CCCc2c[nH]c3ccccc23)c2ccccc2N1 | -4 | 2 | 8 | 59* | 0 | 36 | 30* | 1
CCCOP(=O)(OCCC)C(Nc1ccc(C(C)C)cc1)c1ccc([N+](=O)[O-])cc1 (configuration not stated) | -6 | 26 | 5 | 55* | 13 | 2 | -2 | -27
CCOc1ccccc1-c1cnc(NC)cn1 | x | -19 | 3 | x | x | x | x | x
CCOCCCNC(=O)c1cccc(NC(=O)C2=C(C)OCCS2)c1 | -10 | -16 | 5 | -23 | -11 | 2 | x | x
Cc1cccc(NC(=S)NCc2ccccc2Cl)c1C | -5 | -9 | 4 | 66* | 2 | 36 | -9 | -11
CCCCCCCCn1c(=O)c(C(=O)OC)c(N)c2ccccc21 | -4 | 16 | 11 | 25 | -8 | 26 | 19 | 35*
COc1ccc(CN([C@H](CO)CC(C)C)S(=O)(=O)N(Cc2ccccc2)[C@H](CO)CC(C)C)cc1 | 29 | 40 | 13 | 67* | x | 14 | 4 | -13
CC(=O)c1ccc(OCc2cc(C(=O)N(C)CCOc3ccc(C)cc3)no2)cc1 | -1 | 9 | 3 | 27 | 3 | 11 | 0 | -2
Cc1nc2ccc(NS(=O)(=O)c3c(F)cc(F)cc3Br)cc2s1 | -2 | 15 | 4 | 38 | x | 13 | 15 | 16
COc1ccc(-c2noc(N3CCC(C(=O)NCc4ccccc4Cl)CC3)n2)cc1 | -6 | 29 | 6 | -5 | 12 | 10 | x | x
COC(=O)c1cnc(NNS(=O)(=O)c2ccc(C(F)(F)F)cc2)nc1C(F)(F)F | -9 | 9 | 11 | -16 | -3 | 11 | x | x
CN(C(=O)c1ccc(NC(=O)Cc2ccc(NC(=O)C3CCCN(C(=O)c4ccccc4)C3)cc2)cc1)C1CCCC1 (configuration not stated) | x | 1 | 1 | x | x | x | x | x
COc1ccc(CNC(=O)C2CCCN2S(=O)(=O)c2ccc(F)cc2)cc1 (configuration not stated) | 2 | -21 | 1 | -11 | -3 | 27 | x | x
O=C(Nc1ccc(OC(F)F)c(Cl)c1)c1cccc(OC(F)F)c1 | 8 | x | x | 53* | 5 | 23 | 12 | 19
CCc1nnc(NC(=O)C2Cc3ccccc3CN2S(=O)(=O)CC)s1 (configuration not stated) | -5 | 10 | 0 | -37 | -1 | 19 | x | x
CCOC(=O)N1CCN(CC(O)COc2ccccc2C(C)C)CC1 (configuration not stated) | -27 | 8 | 7 | -24 | -9 | 11 | x | x
SMILES | CHO parental Ca | TAAR1 antagonist | TAAR1 ag | OX1R antag-1 | GPR7 antagonist | OX1R antag-2 | OX1R Fluo8 conf | CHO Ca counter
CCc1nccn1S(=O)(=O)c1ccc2ccc(C)cc2c1 | -11 | -11 | 7 | 56* | -7 | 16 | 4 | 3
CC(=O)c1cn(CCOc2ccc(F)cc2)c2ccccc12 | 17 | 28 | 7 | 48* | 13 | 27 | 17 | 0
CN(C1CCCCC1)S(=O)(=O)c1cccc(C#N)c1 | -8 | 19 | 4 | -10 | -14 | 20 | x | x
CCOC(=O)C1CCN(C(=O)CSCc2nc(-c3ccc(OCC)cc3)oc2C)CC1 | 17 | 25 | 7 | 29 | -8 | 42 | -2 | 16
O=C(COC(=O)c1ccc(O)cc1)Nc1cc(S(=O)(=O)N2CCOCC2)ccc1N1CCOCC1 | x | 13 | 7 | x | x | x | x | x
O=C(c1[nH]c(C(F)(F)F)nc1-c1ccccc1)N1CCN(c2ccc(C(F)(F)F)cn2)CC1 | x | 8 | 2 | x | x | x | x | x
CCC(C)C(NC(=O)C(C)NC(=O)CNC(=O)OC(C)(C)C)C(N)=O (configuration not stated) | 0 | 26 | 1 | -7 | 3 | 17 | x | x
C=CCNC(=O)c1c(C(F)(F)F)nn(C)c1Cl | -10 | 0 | 5 | 3 | -11 | 11 | x | x
COc1ccc(NC(=O)CSc2nnc(-c3ccoc3C)n2CCc2ccccc2)cc1 | -31 | 13 | 10 | 32 | 17 | 65 | 9 | -8
C=CCNC(=S)NC(=O)c1oc2ccccc2c1C | 5 | 3 | 3 | 40 | -14 | 21 | 38* | -13
O=C(Nc1ccc(N2CCN(C(=O)c3ccccc3)CC2)c(Cl)c1)c1ccco1 | -13 | 40 | 14 | -21 | -3 | 16 | x | x
CCCCCCCCNc1ncnc2ccccc12 | -3 | x | x | 90* | 8 | 36 | 16 | 85*
CC(=O)c1c(C)[nH]c(C(=O)COC(=O)c2cc(C)oc2C)c1C | -5 | 16 | 8 | 18 | x | 15 | x | x
CCOc1ccc2cc(S(=O)(=O)n3ccnc3C)ccc2c1 | 16 | 0 | 2 | -3 | 0 | 15 | x | x
O=C(CC(c1ccccc1)c1ccccc1)Nc1nn[nH]n1 | -13 | -25 | 2 | -4 | -13 | 26 | x | x
Cc1cc(NC(=O)CN2C(=O)NC3(CCCCCC3)C2=O)ccc1Br | -14 | -3 | 28 | -10 | x | 2 | x | x
COc1ccc(CN(C)c2ccc(S(=O)(=O)N3CCN(C)CC3)cc2[N+](=O)[O-])cc1OC | 6 | 2 | 11 | 46* | x | 24 | 3 | 65*
